The target in experiment [1] is T1, Phosphodiesterase 1 (Rattus norvegicus) (UniProt Q63421+Q9EPR9+Q01066). Description: Inhibition of Ca-dependent phosphodiesterase from rat cerebral cortex with 1 uM cGMP without compound, after pre-incubation with 2 or 25 uM (negative control). It is filed as functional, tissue-based. Set-up: scale not given: the % may be the effect or the level left. The gist of the method:
(§1)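 Purified calcium-dependent enzyme from rat cerebral cortex (Sephadex G-200 fraction) preincubated with inhibitor at the stated concentration. It was then diluted 1000-fold and assayed with 1 µM cGMP by polyacrylamide-boronate gel chromatography. Assays ran either without further drug or with drug re-added at the preincubation concentration. Activity was compared with enzyme preincubated without inhibitor.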

For experiment [2], the target named is T2, Phosphodiesterase 1 (Rattus norvegicus, UniProt Q63421+Q9EPR9+Q01066). Nature of the experiment: Inhibition of Ca-dependent phosphodiesterase from Rat cerebral cortex using 1 uM cGMP. It is filed as tissue-based. Summed up:
(§2)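 Calcium-dependent enzyme from female Sprague-Dawley rat (200-250 g) cerebral cortex crude extract, taken by Sephadex G-200 gel filtration. Activity measured by polyacrylamide-boronate affinity gel chromatography with 1 µM cAMP or cGMP as substrate. Time and protein adjusted to keep hydrolysis under 25%. I50 interpolated from at least five inhibition values against log inhibitor concentration (10^-7 to 10^-4 M). Triplicate assays, 3-5 experiments, mean ± standard error.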

In experiment [3] the target is T2, Phosphodiesterase 1. Nature of the experiment: Inhibition of Ca-dependent phosphodiesterase from Rat cerebral cortex using 1 uM cAMP. It is filed as tissue-based. The gist of the method: as §2
Experiment [4] deals with T1, Phosphodiesterase 1 (Rattus norvegicus). Nature of the experiment: Inhibition of Ca-dependent phosphodiesterase from rat cerebral cortex at 25 uM with 1 uM cGMP, after pre-incubation at 25 uM. Set-up: scale not given: the % may be the effect or the level left. It is filed as functional, tissue-based. Summed up: as §1
Experiment [5] concerns the target Phosphodiesterase 1 (Bos taurus, UniProt Q01061+P14100). Description: Inhibitory activity against cyclic nucleotide phosphodiesterase in bovine heart carried out at 37 C with cAMP […] as substrate. It is filed as tissue-based. Summed up: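 Crude bovine heart phosphodiesterase containing protein activator and calcium. Assay used 1 µM cAMP substrate with separation of 5'-AMP on Dowex resin. Time and protein adjusted to keep hydrolysis under 25%. I50 interpolated from at least five inhibition values against log inhibitor concentration (10^-7 to 10^-4 M). Triplicate assays, 3-5 experiments, mean ± standard error.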

The target in experiment [6] is T1, Phosphodiesterase 1 (Rattus norvegicus). Description: Inhibition of Ca-dependent phosphodiesterase from rat cerebral cortex at 2 uM with 1 uM cGMP, after pre-incubation at 2 uM. It is filed as functional, tissue-based. The arrangement: scale not given: the % may be the effect or the level left. The gist of the method: as §1

Regarding `COc1cc2ccnc(-c3ccc(N(CCCl)CCCl)cc3)c2cc1OC`, the Activity in experiment [1] worked out at 100%; in experiment [4], 45%. In addition, the results for the I50 at Phosphodiesterase 1 [2], on Phosphodiesterase 1 [3] and on Phosphodiesterase 1 [5] were 15 µM, 7.3 µM and 5.2 µM, respectively.

For the compound `COC(=O)/C=C/C(=O)Nc1ccc(-c2nccc3cc(OC)c(OC)cc23)cc1`, the Activity came out at 100% in experiment [1] and 104% in experiment [4]. The I50 at Phosphodiesterase 1 [2] is greater than 100 µM; at Phosphodiesterase 1 [3] it was 35 µM; on Phosphodiesterase 1 [5], 14 µM.

Take `COc1ccc(Cc2nccc3cc(OC)c(OC)cc23)cc1OC` [PAPAVERINE]: the I50 at Phosphodiesterase 1 [2] came to 21 µM; at Phosphodiesterase 1 [3], 12 µM; on Phosphodiesterase 1 [5] it was 8.8 µM.

`COc1cc2ccnc(Cc3ccc(N(CCCl)CCCl)cc3)c2cc1OC` had an I50 at Phosphodiesterase 1 [5] of 5.3 µM.

With `COc1cc2ccnc(-c3ccc(N)cc3)c2cc1OC`, the Activity was 103% in experiment [1] and 16% in experiment [6]. For the same compound, the I50 is 2.1 µM on Phosphodiesterase 1 [2], 3.4 µM at Phosphodiesterase 1 [3] and 7.4 µM at Phosphodiesterase 1 [5].

For the compound `COC(=O)/C=C/C(=O)Nc1ccc(Cc2nccc3cc(OC)c(OC)cc23)cc1`, the I50 at Phosphodiesterase 1 [5] was 8 µM.

For `C=CC(=O)Nc1ccc(Cc2nccc3cc(OC)c(OC)cc23)cc1`, the I50 on Phosphodiesterase 1 [5] came out at 10 µM.

With `C=CC(=O)Nc1ccc(-c2nccc3cc(OC)c(OC)cc23)cc1`, the Activity in experiment [1] turned out to be 103%; in experiment [4], 50%. The results for the I50 on Phosphodiesterase 1 [2], on Phosphodiesterase 1 [3] and at Phosphodiesterase 1 [5] were 30 µM, 10 µM and 12 µM, respectively.

For `COC(=O)/C=C\C(=O)Nc1ccc(-c2nccc3cc(OC)c(OC)cc23)cc1`, the Activity in experiment [1] stood at 99%; in experiment [6], 14%. For the same compound, the I50 on Phosphodiesterase 1 [2] was determined as 1.1 µM; on Phosphodiesterase 1 [3] it was 1.7 µM; on Phosphodiesterase 1 [5], 5.3 µM.

In the case of `COc1cc2ccnc(Cc3ccc(NCCCl)cc3)c2cc1OC`, the I50 on Phosphodiesterase 1 [5] is 4.1 µM.

With `COc1cc2ccnc(-c3ccc(NC(=O)CCl)cc3)c2cc1OC`, the Activity came out at 105% in experiment [1] and 19% in experiment [6]. The figures for the I50 on Phosphodiesterase 1 [2], on Phosphodiesterase 1 [3] and on Phosphodiesterase 1 [5] were 6.8 µM, 2.3 µM and 5 µM, respectively.

Take `COc1cc2ccnc(-c3ccc(NCCCl)cc3)c2cc1OC`: the Activity in experiment [1] stood at 102%; in experiment [6] it was 21%. Further, the I50 worked out at 12 µM on Phosphodiesterase 1 [2], 2.9 µM on Phosphodiesterase 1 [3] and 3.5 µM at Phosphodiesterase 1 [5].

Consider `COC(=O)/C=C\C(=O)Nc1ccc(Cc2nccc3cc(OC)c(OC)cc23)cc1`, for which the I50 at Phosphodiesterase 1 [5] came to 4 µM.

As to `COc1cc2ccnc(Cc3ccc(NC(=O)CCl)cc3)c2cc1OC`, the I50 on Phosphodiesterase 1 [5] came to 3.9 µM.

At Phosphodiesterase 1 [5], `COc1cc2ccnc(Cc3ccc(N)cc3)c2cc1OC` came in with an I50 of 7.7 µM.
